Several values for one entry are separate records, joined by “and”; a condition that tells them apart may be missing. Equal values may be shown once. Activity calls are given as the source filed them.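 The calls were made as follows: active = IC50 of 10 µM or lower; inactive = IC50 above 10 µM.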
Target: Insulin-degrading enzyme (Homo sapiens) (UniProt P14735)
Assay: IDE inhibitors with FRET1 peptide substrate, late-stage follow-up, artefact control for IDE inhibitor project, biochemical, fluorogenic FRET1 peptide, fluorescence, powder samples (AID 624066)
Conditions: recombinant IDE
How it was run: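 Assay system – purified recombinant wild-type IDE · Input – IDE at 1 nM final, roughly EC80 · Buffer or medium – HEPES/NaCl/MgCl2 buffer, pH 7.4, 0.1% BSA · Incubation – continuous kinetic reading every 2 min over 2 h at 22 °C · Technique – fluorescence, ex 335 nm, em 385 nm · Control set – DMSO-only wells as 100%, enzyme-free wells as 0%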

Sequence of Insulin-degrading enzyme (Homo sapiens) (P14735 whole entry, looked up): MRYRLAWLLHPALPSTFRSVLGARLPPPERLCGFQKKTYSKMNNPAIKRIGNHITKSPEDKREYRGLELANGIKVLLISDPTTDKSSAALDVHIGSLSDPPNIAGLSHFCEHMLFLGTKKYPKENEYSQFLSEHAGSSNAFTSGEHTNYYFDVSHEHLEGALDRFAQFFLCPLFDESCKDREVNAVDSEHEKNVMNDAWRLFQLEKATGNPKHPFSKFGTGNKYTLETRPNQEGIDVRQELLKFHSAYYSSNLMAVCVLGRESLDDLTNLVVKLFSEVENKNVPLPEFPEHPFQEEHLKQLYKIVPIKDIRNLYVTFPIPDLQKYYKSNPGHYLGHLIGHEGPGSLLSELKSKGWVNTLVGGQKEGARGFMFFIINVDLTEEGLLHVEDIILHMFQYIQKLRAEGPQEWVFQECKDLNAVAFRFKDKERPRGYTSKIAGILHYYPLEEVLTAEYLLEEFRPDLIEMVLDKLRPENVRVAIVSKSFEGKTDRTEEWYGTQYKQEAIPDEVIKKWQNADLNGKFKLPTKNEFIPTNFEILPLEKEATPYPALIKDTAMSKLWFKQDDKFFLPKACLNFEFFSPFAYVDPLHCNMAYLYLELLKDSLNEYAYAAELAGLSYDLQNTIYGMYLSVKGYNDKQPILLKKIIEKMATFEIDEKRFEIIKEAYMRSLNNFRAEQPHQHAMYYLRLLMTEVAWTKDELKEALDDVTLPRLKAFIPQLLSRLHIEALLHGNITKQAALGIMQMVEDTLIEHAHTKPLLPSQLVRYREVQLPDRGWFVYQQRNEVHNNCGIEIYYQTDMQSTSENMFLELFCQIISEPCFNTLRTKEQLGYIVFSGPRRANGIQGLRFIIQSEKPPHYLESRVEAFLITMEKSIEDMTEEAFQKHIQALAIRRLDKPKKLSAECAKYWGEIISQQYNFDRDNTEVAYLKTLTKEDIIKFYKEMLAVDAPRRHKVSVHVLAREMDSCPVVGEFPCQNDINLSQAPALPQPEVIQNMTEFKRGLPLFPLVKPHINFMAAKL

| SMILES | IC50 |
| --- | --- |
| O=C(CSc1nnc(-c2cccc(Cl)c2)n1Cc1ccco1)Nc1ccc2c(c1)OCCO2 | > 100 µM (inactive) |
| COc1cc(/C=C2\SC(=S)N(NC(C)=O)C2=O)ccc1OC(=O)c1ccco1 | > 10 µM (inactive) |
| O=C(c1ccc2c(c1)OCO2)N1CCN(C(=O)C2COc3ccccc3C2)CC1 (stereo unspecified) | > 10 µM (inactive) |
| Clc1cccc(-c2nnc(SCc3nc4ccccc4[nH]3)n2-c2ccccc2)c1 | inactive |
| COc1ccc(C(=O)N2CCCN(C(=O)C3CCc4ccccc4O3)CC2)cc1OC (stereo unspecified) | > 10 µM (inactive) |
| O=C(c1ccc2c(c1)OCCO2)N1CCN(C(=O)C2CCc3ccccc3O2)CC1 (stereo unspecified) | > 10 µM (inactive) |
| O=C(c1ccc2c(c1)OCCO2)N1CCN(C(=O)C2COc3ccccc3C2)CC1 (stereo unspecified) | > 10 µM (inactive) |
| O=C(c1ccc2c(c1)OCCO2)N1CCCN(C(=O)C2COc3ccccc3O2)CC1 (stereo unspecified) | > 10 µM (inactive) |
| O=C(CSc1nnc(-c2cccc(Cl)c2)n1Cc1ccco1)Nc1ccccc1C(F)(F)F | > 100 µM (inactive) |
| Cc1ccc(NC(=O)CSc2nnc(-c3cccc(Cl)c3)n2Cc2ccco2)c(C)c1 | > 100 µM (inactive) |
| O=C(CSc1nnc(-c2cccc(Cl)c2)n1Cc1ccco1)Nc1ccc2cn[nH]c2c1 | > 100 µM (inactive) |
| O=C(c1ccc2c(c1)OCCO2)N1CCCN(C(=O)C2COc3ccccc3C2)CC1 (stereo unspecified) | > 10 µM (inactive) |
| Cc1nc(-c2cccnc2)sc1C(=O)Nc1cccc(C(F)(F)F)c1 | > 100 µM (inactive) |
| COc1ccc(C(=O)N2CCN(C(=O)C3CCc4ccccc4O3)CC2)cc1OC (stereo unspecified) | > 10 µM (inactive) |
| O=C(c1ccc2c(c1)OCO2)N1CCN(C(=O)C2COc3ccccc3O2)CC1 (stereo unspecified) | > 10 µM (inactive) |
| O=C(CSc1nnc(-c2cccc(Cl)c2)n1Cc1ccco1)c1ccc2ccccc2c1 | > 100 µM (inactive) |
| Nc1c(C(=O)Nc2nccs2)sc2nc(-c3cccs3)cc(C(F)(F)F)c12 | > 100 µM (inactive) |
| O=C(Nc1cccc(C(F)(F)F)c1)c1csc(-c2cccc(C(F)(F)F)c2)n1 | > 100 µM (inactive) |
| O=C(c1ccc2c(c1)OCCO2)N1CCCN(C(=O)C2CCc3ccccc3O2)CC1 (stereo unspecified) | > 10 µM (inactive) |
| O=C(c1ccc2c(c1)OCO2)N1CCN(C(=O)[C@H]2COc3ccccc3O2)CC1 | > 10 µM (inactive) |
| O=C(c1ccc2c(c1)OCO2)N1CCCN(C(=O)C2COc3ccccc3O2)CC1 (stereo unspecified) | > 10 µM (inactive) |
| COc1ccc(C(=O)N2CCN(C(=O)C3COc4ccccc4O3)CC2)cc1OC (stereo unspecified) | 1.2 µM and > 10 µM (inactive) and > 100 µM (inactive) |
| O=C(Nc1cc(C(F)(F)F)cc(C(F)(F)F)c1)c1csc(-c2ccncc2)n1 | > 100 µM (inactive) |
| O=C(C1CC1)N1CCN(c2ccnc3cc(Cl)ccc23)CC1 | > 100 µM (inactive) |
| COc1ccc(C(=O)N2CCCN(C(=O)C3COc4ccccc4C3)CC2)cc1OC (stereo unspecified) | > 10 µM (inactive) |
| O=C(c1ccc2c(c1)OCO2)N1CCN(C(=O)C2CCc3ccccc3O2)CC1 (stereo unspecified) | > 10 µM (inactive) |

| SMILES | IC50 |
| --- | --- |
| O=C(c1ccc2c(c1)OCO2)N1CCCN(C(=O)C2COc3ccccc3C2)CC1 (stereo unspecified) | > 10 µM (inactive) |
| O=C(c1ccc2c(c1)OCO2)N1CCN(C(=O)[C@@H]2COc3ccccc3O2)CC1 | > 10 µM (inactive) |
| CC(Sc1nnc(-c2cccnc2)n1-c1ccccc1F)C(=O)N1CCCc2ccccc21 (stereo unspecified) | > 100 µM (inactive) |
| O=C(Nc1cccc(C(F)(F)F)c1)c1csc(-c2ccccc2)n1 | > 100 µM (inactive) |
| Cc1ccc(C)c(N2C(=N)S/C(=C\c3ccc(-c4ccccc4C(=O)O)o3)C2=O)c1 | inactive |
| Clc1cccc(-c2nnc(SCc3nc4ccccc4[nH]3)n2Cc2ccco2)c1 | 5 µM |
| Cn1c(SCc2nc3ccccc3[nH]2)nnc1-c1cccc(Cl)c1 | > 100 µM (inactive) |
| O=C(Nc1cccc(C(F)(F)F)c1)c1csc(Cc2cccc(C(F)(F)F)c2)n1 | > 100 µM (inactive) |
| O=C(c1ccc2c(c1)OCO2)N1CCCN(C(=O)C2CCc3ccccc3O2)CC1 (stereo unspecified) | > 10 µM (inactive) |
| COc1ccc(-c2nc(C(=O)Nc3cccc(C(F)(F)F)c3)cs2)cc1 | > 100 µM (inactive) |
| Cc1ccc(-c2nc(C(=O)Nc3cccc(C(F)(F)F)c3)cs2)cc1 | > 100 µM (inactive) |
| CCN(CC)c1ccc(/C=C2\C(=N)N3N=C(CC(=O)N4CCOCC4)SC3=NC2=O)cc1 | > 100 µM (inactive) |
| Cc1c(CCC(=O)NCCCn2ccnc2)c(=O)oc2cc3oc4c(c3cc12)CCCC4 | 5 µM |
| O=C(O)c1ccccc1NS(=O)(=O)c1cccc(-n2sc3ccccc3c2=O)c1 | 5 µM |
| COc1ccc(C(=O)N2CCN(C(=O)C3COc4ccccc4C3)CC2)cc1OC (stereo unspecified) | > 10 µM (inactive) |
| Cn1c(=O)c(C(=O)CN2CCCc3ccccc32)c(N)n(Cc2ccccc2)c1=O | 0.4 µM |
| O=C(Nc1ccc2oc(-c3cccnc3)nc2c1)c1ccc2c(c1)OCCO2 | > 100 µM (inactive) |
| Cc1cccc(-c2nnc(SCc3nc4ccccc4[nH]3)n2Cc2ccco2)c1 | 9 µM and 6.4 µM |
| CCOc1ccc2[nH]c3c(N4CCN(C(=O)c5ccco5)CC4)ncnc3c2c1 | inactive |
| COc1cccc(-c2nnc(SCc3nc4ccccc4[nH]3)n2Cc2ccco2)c1 | 6.4 µM |
| O=C(Nc1cccc(C(F)(F)F)c1)c1csc(-c2ccncc2)n1 | 5 µM |
| COc1ccc(NC(=O)CSc2nnc(CN3CCOCC3)n2C)cc1Cl | > 100 µM (inactive) |
| O=c1c2ccccc2sn1-c1cc(S(=O)(=O)N2CCOCC2)ccc1N1CCOCC1 | 0.2 µM |
| COc1ccc(C(=O)N2CCCN(C(=O)C3COc4ccccc4O3)CC2)cc1OC (stereo unspecified) | > 10 µM (inactive) |
| O=C(c1ccc2c(c1)OCCO2)N1CCN(C(=O)C2COc3ccccc3O2)CC1 (stereo unspecified) | > 10 µM (inactive) |
